Data from ChEMBL document CHEMBL1152867, “Targeting QseC signaling and virulence for antibiotic development” (Science, 2008).
The source made the active and inactive calls. No cut-off for these calls is given here.

Legend:
[1] = test system: Mus musculus; assay: Toxicity in CD1 mouse assessed as WBC counts at 20 mg/kg, po administered daily once for 5 days measured 3 days after final dose; assay type: organism-based; parameters: dose 20 mg/kg, route oral; conditions: in vivo, 72 h
[2] = Terminal half life in CD1 mouse at 20 mg/kg, po; assay type: ADME, organism-based; parameters: dose 20 mg/kg, route oral; conditions: in vivo, read-out: beta t1/2
In short: (§1)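 Terminal cardiac bleeds were taken in groups of three at set times. Plasma was acetonitrile-precipitated with internal standard and analysed by LC/MS/MS against a spiked-plasma standard curve. Parameters came from noncompartmental analysis.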

[3] = biological target: Beta-3 adrenergic receptor (Homo sapiens) (UniProt P13945); assay: Activation of human beta-3-adrenergic receptor expressed in HEK293 cells assessed as cAMP release at 5 uM; assay type: functional, cell-based
Chain of Beta-3 adrenergic receptor (Homo sapiens) (P13945 whole entry, looked up): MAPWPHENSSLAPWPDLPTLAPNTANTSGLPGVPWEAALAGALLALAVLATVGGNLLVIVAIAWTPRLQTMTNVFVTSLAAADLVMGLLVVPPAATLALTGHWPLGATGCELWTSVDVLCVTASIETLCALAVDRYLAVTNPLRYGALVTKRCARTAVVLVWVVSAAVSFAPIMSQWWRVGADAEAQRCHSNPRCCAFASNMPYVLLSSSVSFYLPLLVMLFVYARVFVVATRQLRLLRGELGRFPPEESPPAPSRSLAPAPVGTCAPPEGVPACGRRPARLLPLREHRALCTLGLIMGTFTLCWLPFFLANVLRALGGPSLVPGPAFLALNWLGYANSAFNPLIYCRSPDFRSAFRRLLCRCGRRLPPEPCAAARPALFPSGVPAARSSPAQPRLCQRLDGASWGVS
In short: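 Live HEK293 cells carried an EPAC-based cAMP BRET reporter and expressed endogenous β2 or exogenous β1 or β3 adrenergic receptors. Cells were exposed to test compound alone at 5 μM. Values are means of triplicates, representative of 3 experiments.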

[4] = test system: Mus musculus; assay: Toxicity in CD1 mouse assessed as monocyte counts at 20 mg/kg, po administered daily once for 5 days measured 3 days after final dose; assay type: organism-based; parameters: dose 20 mg/kg, route oral; conditions: in vivo, 72 h
In short: (§2)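 Female CD-1 mice (~22 g), three per group, given 20 mg/kg by oral gavage once daily for 5 days. Vehicle-only mice served as controls. Animals were weighed and observed daily. Three days after the last dose they were weighed and sacrificed. Blood was taken for chemistry and complete blood counts, and organs were weighed.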

[5] = test system: Escherichia coli; assay: Inhibition of epinephrine-induced Escherichia coli Qsec autophosphorylation at 5 pM by liposome-based SDS-PAGE
[6] = AUC in CD1 mouse at 20 mg/kg, po; assay type: ADME, organism-based; parameters: dose 20 mg/kg, route oral; conditions: plasma; in short: as §1
[7] = test system: Escherichia coli; assay: Inhibition of [3H]norepinephrine binding to Escherichia coli Qsec at 5 fM by liposome-based scintillation counting assay
In short: (§3)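 Liposomes reconstituted with QseC were loaded with tritiated norepinephrine (5 μM) by freeze-thaw in liquid N2 and held 10 min at room temperature, so unbound signal could diffuse out. They were pelleted at 12,000g for 5 min and counted for tritium. Counts were normalized to liposomes loaded with 5 μM tyrosine. Compound was tested at 5 pM and 5 fM.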

[8] = test system: Francisella tularensis subsp. tularensis SCHU S4; assay: Inhibition of virulence gene iglC expression in Francisella tularensis SCHU S4 at 5 pM by quantitative real-time PCR; assay type: functional, organism-based
[9] = test system: Mus musculus; assay: Toxicity in CD1 mouse assessed as mean platelet volume at 20 mg/kg, po administered daily once for 5 days measured 3 days after final dose; assay type: organism-based; parameters: dose 20 mg/kg, route oral; conditions: in vivo, 72 h; in short: as §2
[10] = AUC in CD1 mouse at 10 mg/kg, iv administered as bolus dose; assay type: ADME, organism-based; parameters: dose 10 mg/kg, route intravenous; conditions: plasma
In short: (§4)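 Groups of three were bled terminally by cardiac puncture at set times. Plasma was acetonitrile-precipitated with internal standard and quantified by electrospray LC/MS/MS against a plasma standard curve (10-1000 ng/ml). Noncompartmental analysis was used.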

[11] = test system: Escherichia coli; assay: Antibacterial activity against Escherichia coli 8624 assessed as induction of SOS response; assay type: functional, organism-based
[12] = test system: Escherichia coli; assay: Inhibition of epinephrine-induced EspB protein secretion in Escherichia coli 8624 at 5 nM by Western blot; assay type: functional, organism-based
In short: (§5)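 Secreted proteins in cell-free supernatant were TCA-precipitated and immunoblotted with rabbit polyclonal anti-EspA and anti-EspB, with ECL detection.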

[13] = AUC in CD1 mouse at 5 mg/kg, iv administered as bolus dose; assay type: ADME, organism-based; parameters: dose 5 mg/kg, route intravenous; conditions: plasma; in short: as §4
[14] = test system: Mus musculus; assay: Toxicity in CD1 mouse assessed as alanine transferase levels at 20 mg/kg, po administered daily once for 5 days measured 3 days after final dose; assay type: organism-based; parameters: dose 20 mg/kg, route oral; conditions: in vivo, 72 h
[15] = test system: Escherichia coli; assay: Antibacterial activity against Escherichia coli infected in New Zealand white rabbit assessed as inhibition of bacterial colonization in ileum at 20 mg/kg pretreated before 3 hrs of bacterial challenge; assay type: functional, organism-based; parameters: dose 20 mg/kg
[16] = test system: Escherichia coli; assay: Inhibition of [3H]norepinephrine binding to Escherichia coli Qsec at 5 pM by liposome-based scintillation counting assay; in short: as §3
[17] = test system: Mus musculus; assay: Toxicity in CD1 mouse assessed as change in body weight at 20 mg/kg, po administered daily once for 5 days measured 3 days after final dose; assay type: organism-based; parameters: dose 20 mg/kg, route oral; conditions: in vivo, 72 h; in short: as §2
[18] = AUC in CD1 mouse at 20 mg/kg, iv administered as bolus dose; assay type: ADME, organism-based; parameters: dose 20 mg/kg, route intravenous; conditions: plasma; in short: as §4
[19] = Oral bioavailability in CD1 mouse at 20 mg/kg; assay type: ADME, organism-based; conditions: in vivo
In short: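 Female CD-1 mice received 20 mg/kg either as an i.v. bolus or by oral gavage, in the same DMSO/PEG400/Tween 80/bicarbonate pH 9 vehicle. Plasma levels were measured by LC/MS/MS. Bioavailability = AUCoral/AUCiv × Doseiv/Doseoral, using noncompartmental AUCs.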

[20] = test system: Escherichia coli; assay: Inhibition of AI3-induced Qsec-dependent virulence gene flhDC expression in Escherichia coli at 5 pM by quantitative real-time PCR; assay type: functional, organism-based
[21] = test system: Francisella tularensis subsp. tularensis SCHU S4; assay: Inhibition of virulence gene mglA expression in Francisella tularensis SCHU S4 at 5 pM by quantitative real-time PCR; assay type: functional, organism-based
[22] = test system: Escherichia coli; assay: Bactericidal activity against Escherichia coli 8624 at 1 uM; assay type: functional, organism-based
[23] = test system: Salmonella typhimurium; assay: Antibacterial activity against Salmonella Typhimurium SL1344 infected in 129x1/SvJ mouse assessed as survival at 20 mg/kg, po administered 3 hrs pre and 3 hrs post-bacterial challenge measured after 24 hrs; assay type: functional
In short: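 Female 129x1/SvJ mice, 7–9 weeks old, were infected intraperitoneally with 10^8 cfu S. typhimurium SL1344. The test agent was given orally at 20 mg/kg in 5% DMSO/23% PEG400/70% Na bicarbonate pH 9/2% Tween 80, 3 h before and 3 h after infection. Controls were drug alone and infection alone. Groups of 10 mice were used and the experiment was repeated twice. Morbidity and death were recorded daily, and survivors were euthanized at day 12.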

[24] = test system: Escherichia coli; assay: Inhibition of epinephrine-induced EspB protein secretion in Escherichia coli 8624 at 5 pM by Western blot; assay type: functional, organism-based; in short: as §5
[25] = test system: Mus musculus; assay: Toxicity in CD1 mouse assessed as calcium levels at 20 mg/kg, po administered daily once for 5 days measured 3 days after final dose; assay type: organism-based; parameters: dose 20 mg/kg, route oral; conditions: in vivo, 72 h; in short: as §2
[26] = test system: Mus musculus; assay: Toxicity in CD1 mouse assessed as change in kidney weight at 20 mg/kg, po administered daily once for 5 days measured 3 days after final dose; assay type: organism-based; parameters: dose 20 mg/kg, route oral; conditions: in vivo, 72 h; in short: as §2
[27] = test system: Mus musculus; assay: Toxicity in CD1 mouse assessed as change in lung weight at 20 mg/kg, po administered daily once for 5 days measured 3 days after final dose; assay type: organism-based; parameters: dose 20 mg/kg, route oral; conditions: in vivo, 72 h; in short: as §2
[28] = test system: Escherichia coli; assay: Antibacterial activity against Escherichia coli infected in New Zealand white rabbit assessed as inhibition of bacterial colonization in cecum at 20 mg/kg administered along with bacterial challenge; assay type: functional, organism-based; parameters: dose 20 mg/kg; conditions: Caecum
[29] = test system: Francisella tularensis subsp. tularensis SCHU S4; assay: Bacteriostatic activity against Francisella tularensis SCHU S4 at 1 uM; assay type: functional, organism-based
[30] = test system: Mus musculus; assay: Toxicity in CD1 mouse assessed as phosphate levels at 20 mg/kg, po administered daily once for 5 days measured 3 days after final dose; assay type: organism-based; parameters: dose 20 mg/kg, route oral; conditions: in vivo, 72 h; in short: as §2
[31] = test system: Mus musculus; assay: Toxicity in CD1 mouse assessed as aspartate transaminase levels at 20 mg/kg, po administered daily once for 5 days measured 3 days after final dose; assay type: organism-based; parameters: dose 20 mg/kg, route oral; conditions: in vivo, 72 h
[32] = test system: Escherichia coli; assay: Inhibition of AI3-induced Qsec-dependent virulence gene ler expression in Escherichia coli at 5 pM by quantitative real-time PCR; assay type: functional, organism-based
[33] = test system: Mus musculus; assay: Toxicity in CD1 mouse assessed as red cell distribution width at 20 mg/kg, po administered daily once for 5 days measured 3 days after final dose; assay type: organism-based; parameters: dose 20 mg/kg, route oral; conditions: in vivo, 72 h; in short: as §2
[34] = test system: Escherichia coli; assay: Inhibition of epinephrine-induced Qsec-dependent virulence gene ler expression in Escherichia coli at 5 pM by quantitative real-time PCR; assay type: functional, organism-based

Q: Which Activity [1] does the source give for `O=S(=O)(Nc1ccccc1)c1ccc(NC(=S)Nc2ccccc2)cc1` here?
A: Its Activity is 1.5 K/uL.

Q: And the half-life [2]?
A: The half-life was 4.92 h.

Q: What about the Activity [3] of the same compound?
A: Its Activity is “inactive”.

Q: And the Activity [4]?
A: The Activity was 8.1%.

Q: And the Activity [5]?
A: The Activity was “inactive”.

Q: And the AUC [6]?
A: Its AUC is 3470 ng·h/mL.

Q: What about the Activity [7] of the same compound?
A: Its Activity is “inactive”.

Q: What about the Activity [8] of the same compound?
A: The Activity was “Active”.

Q: And the Activity [9]?
A: The Activity was 5 fL.

Q: What about the AUC [10] of the same compound?
A: The AUC was 2400 ng·h/mL.

Q: What about the Activity [11] of the same compound?
A: Its Activity is “inactive”.

Q: What about the Activity [12] of the same compound?
A: The Activity was “Active”.

Q: What about the AUC [13] of the same compound?
A: The AUC was 1090 ng·h/mL.

Q: What about the Activity [14] of the same compound?
A: The Activity was 31.7 U/L.

Q: What about the Activity [15] of the same compound?
A: Its Activity is “inactive”.

Q: And the Activity [16]?
A: The Activity was “Active”.

Q: What about the Activity [17] of the same compound?
A: Its Activity is “Non-toxic”.

Q: And the AUC [18]?
A: The AUC was 5010 ng·h/mL.

Q: What about the bioavailability [19] of the same compound?
A: Its bioavailability is 69.3%.

Q: And the Activity [20]?
A: Its Activity is “Active”.

Q: What about the Activity [21] of the same compound?
A: Its Activity is “Active”.

Q: And the Activity [22]?
A: The Activity was “inactive”.

Q: And the Activity [23]?
A: The Activity was 80%.

Q: What about the Activity [24] of the same compound?
A: The Activity was “Active”.

Q: What about the Activity [25] of the same compound?
A: The Activity was 9.6 mg/dL.

Q: What about the Activity [26] of the same compound?
A: The Activity was “Non-toxic”.

Q: And the Activity [27]?
A: Its Activity is “Non-toxic”.

Q: What about the Activity [28] of the same compound?
A: The Activity was “inactive”.

Q: What about the Activity [29] of the same compound?
A: The Activity was “inactive”.

Q: And the Activity [30]?
A: The Activity was 11 mg/dL.

Q: And the Activity [31]?
A: Its Activity is 120.3 U/L.

Q: What about the Activity [32] of the same compound?
A: Its Activity is “Active”.

Q: What about the Activity [33] of the same compound?
A: Its Activity is 17.6%.

Q: What about the Activity [34] of the same compound?
A: Its Activity is “Active”.
